The text below walks through data of ChEMBL document CHEMBL4706490, “New activators of eIF2α Kinase Heme-Regulated Inhibitor (HRI) with improved biophysical properties” (Eur J Med Chem, 2020).

Active and inactive are the calls of the source. The calls are words filed in the database; no cut-off is given here.

The target in assay [1] is Eukaryotic translation initiation factor 2 subunit 1 (Homo sapiens) (UniProt P05198). Put plainly: Activation of eIF2alpha in human CRL-2813 cells assessed as eIF2alpha phosphorylation at 5 uM measured after 2 hrs Western blot analysis. It counts as cell-based. In outline: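 Adherent human melanoma CRL-2813 cells were grown in serum-containing, antibiotic-free medium to 70% confluence and exposed to 5 µM compound or vehicle for 2 hours. Cells were lysed in M-PER on ice, and protein was quantified by BCA and boiled in Laemmli buffer. Lysates were run on SDS-PAGE and immunoblotted for phospho-Ser51 eIF2α, total eIF2α and β-actin.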
(Immunoblotting shows a protein as a band on a membrane.)

Assay [2] has the same target. The experiment in a line: Activation of eIF2alpha (unknown origin) assessed as fold stimulation ATF-4 surrogate eIF2alpha phosphorylation at 1.25 uM cell based Dual luciferase reporter assay. As to conditions: filed as activator. In outline: (§1)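 Cells stably expressing firefly and renilla luciferase reporters were treated in 96-well plates at 10, 5, 2.5 and 1.25 µM and read with a dual glow luciferase kit. The firefly/renilla (F/R) ratio of each well was normalized to vehicle (DMSO) wells on the same plate, set at 1. Dose-response curves used triplicate points fitted to a logistic sigmoidal model.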
In general terms: A reporter such as luciferase makes a cellular process visible.

Assay [3] is described as follows: Antiproliferative activity against human CRL-2813 cells assessed as inhibition of cell growth measured after 5 days by SRB assay. It is filed as functional, cell-based. The essentials: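 CRL-2813 cells in 96-well plates were kept for 5 days with 0.5 to 20 µM compound, then fixed in cold 10% trichloroacetic acid and stained with sulforhodamine B; bound dye absorbance was read. Percent growth was calculated as 100×[(T−T0)/(C−T0)] using day 5 treated, control and time-zero readings. IC50 is the concentration giving 50% growth inhibition.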
In general terms: Sulforhodamine B stains cellular protein and so reports cell mass.

Assay [4] addresses Eukaryotic translation initiation factor 2 subunit 1 (Homo sapiens) (UniProt P05198). The experiment in a line: Activation of eIF2alpha (unknown origin) assessed as fold stimulation ATF-4 surrogate eIF2alpha phosphorylation at 5 uM cell based Dual luciferase reporter assay. Particulars: filed as activator. In outline:
as §1

The subject of another assay is MCF7. Put plainly: Antiproliferative activity against human MCF7 cells transfected with HRI siRNA at 0.27 to 10 uM after 3 days by SRB assay. Particulars: dose 0.27-10 µM, time 3.0 day.
A further assay concerns CRL-2813. The experiment in a line: Effect on p27Kip1 expression in human CRL-2813 cells at 5 uM measured after 8 hrs Western blot analysis. It is filed as functional, cell-based. In outline:
(§2)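 CRL-2813 melanoma cells were grown in serum-containing, antibiotic-free medium to 70% confluence and treated with 5 µM compound for 8 hours. Lysates were made in M-PER on ice, protein was normalized by BCA, and samples were separated by SDS-PAGE. Blots were probed for CHOP, p27Kip1, cyclin D1 and β-actin.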

For assay [5], the target named is Eukaryotic translation initiation factor 2 subunit 1 (Homo sapiens) (UniProt P05198). Put plainly: Activation of eIF2alpha in human CRL-2813 cells assessed as decrease in cyclin D1 expression at 5 uM measured after 8 hrs Western blot analysis. It counts as cell-based. The essentials: as §2
The target is the same in assay [6]. Put plainly: Activation of eIF2alpha in human CRL-2813 cells assessed as increase in CHOP expression at 5 uM measured after 8 hrs Western blot analysis. It counts as cell-based. In outline: as §2

Chain of Eukaryotic translation initiation factor 2 subunit 1 (Homo sapiens) (P05198 whole entry): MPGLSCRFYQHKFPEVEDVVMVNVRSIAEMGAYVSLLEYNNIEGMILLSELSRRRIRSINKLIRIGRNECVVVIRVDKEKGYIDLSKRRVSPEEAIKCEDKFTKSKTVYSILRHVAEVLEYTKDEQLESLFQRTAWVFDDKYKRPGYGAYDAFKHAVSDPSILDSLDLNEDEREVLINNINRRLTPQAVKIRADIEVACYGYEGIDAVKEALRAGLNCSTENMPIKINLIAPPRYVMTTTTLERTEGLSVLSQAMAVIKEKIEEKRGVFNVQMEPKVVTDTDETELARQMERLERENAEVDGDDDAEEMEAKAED

Regarding `N#Cc1cc(F)cc(NC(=O)NC2CCC(Oc3ccc(C(F)(F)F)cc3)CC2)c1` (configuration not stated), the result in assay [1] (filed as activator), in assay [5] (filed as activator) and in assay [6] (filed as activator) was Active. In addition, the fold change (FC) was found to be 4.6 in assay [2] and 9.3 in assay [4]. Further, in assay [3] (Homo sapiens, CRL2813, 120 h), the IC50 (as a rule, the concentration needed to halve the response being measured) was 630 nM. In addition, the result in the assay with MCF7 and in the assay on CRL-2813 was inactive.

Turning to `O=C(Nc1ccc(F)c(F)c1)NC1CC(Oc2ccc(C(F)(F)F)cc2)C1` (trans isomer), the results for the fold change (FC) in assay [2] and in assay [4] were 2.2 and 4.5, respectively. The IC50 in assay [3] (Homo sapiens, CRL2813, 120 h) worked out at 5500 nM.

For the compound `N#Cc1cccc(NC(=O)NC2CC(Oc3ccc(C(F)(F)F)cc3)C2)c1` (stereo in doubt; cis) [listing 1 of 2 here], the IC50 in assay [3] (crl-2813) was over 10000 nM.

On to `N#Cc1cc(NC(=O)NC2CC(Oc3ccc(C(F)(F)F)cc3)C2)cc(C(F)(F)F)c1` (cis isomer), for which the values for the fold change (FC) in assay [2] and in assay [4] were 4.3 and 8.4, respectively.

On to `N#Cc1cccc(NC(=O)N[C@H]2CC[C@H](Oc3ccc(C(F)(F)F)cc3)C2)c1`, for which the fold change (FC) in assay [2] was 0.8; in assay [4], 1.6. Moreover, the half-inhibitory concentration (IC50) in assay [3] (Homo sapiens, CRL2813, 120 h) turned out to be 6500 nM.

Consider `N#Cc1cc(F)cc(NC(=O)N[C@H]2CC[C@H](Oc3ccc(C(F)(F)F)cc3)C2)c1`, for which the figures for the fold change (FC) in assay [2] and in assay [4] were 2.4 and 8, respectively. Moreover, the IC50 in assay [3] (Homo sapiens, CRL2813, 120 h) was determined as 1900 nM.

In the case of `N#Cc1ccc(F)c(NC(=O)NC2CCC(Oc3ccc(C(F)(F)F)cc3)CC2)c1` (configuration not stated), the result (in assay [1]; with CRL-2813; in assay [5]; in assay [6]) was inactive. In addition, the fold change (FC) in assay [2] was 1; in assay [4] it was 1.5. Besides, the IC50 in assay [3] (Homo sapiens, CRL2813, 120 h) is over 10000 nM.

As to `O=C(Nc1cccc(C(F)(F)F)c1)N[C@H]1CC[C@H](Oc2ccc(C(F)(F)F)cc2)C1`, the fold change (FC) in assay [2] is 1.2; in assay [4], 7. Besides, the IC50 in assay [3] (Homo sapiens, CRL2813, 120 h) came out at 2500 nM.

With `N#Cc1ccc(NC(=O)NC2CCC(Oc3ccc(C(F)(F)F)cc3)CC2)cc1F` (trans isomer), the result in assay [1] (filed as activator), in assay [5] (filed as activator) and in assay [6] (filed as activator) was Active. In addition, the values for the fold change (FC) in assay [2] and in assay [4] were 5.5 and 10.4, respectively. The IC50 in assay [3] (Homo sapiens, CRL2813, 120 h) was 460 nM. Besides, the result with MCF7 and in the assay on CRL-2813 was inactive.

As to `O=C(Nc1cccc(C(F)(F)F)c1)NC1CC(Oc2ccc(C(F)(F)F)cc2)C1` (cis isomer) [listing 1 of 2 here], the IC50 in assay [3] (crl-2813) amounted to 2600 nM.

On to `O=C(Nc1cccc(C(F)(F)F)c1)NC1CC(Oc2ccc(C(F)(F)F)cc2)C1` (trans isomer) [listing 1 of 2 here], for which the fold change (FC) in assay [2] came to 2.4; in assay [4], 6.5.

On to `O=C(Nc1cccc(F)c1F)NC1CC(Oc2ccc(C(F)(F)F)cc2)C1` (trans isomer), for which the fold change (FC) in assay [2] was determined as 0.8; in assay [4], 6.2. Further, the IC50 in assay [3] (Homo sapiens, CRL2813, 120 h) is 2300 nM.

In the case of `N#Cc1cc(NC(=O)N[C@H]2CC[C@H](Oc3ccc(C(F)(F)F)cc3)C2)cc(C(F)(F)F)c1`, the fold change (FC) in assay [2] came to 3.1; in assay [4], 8.3. In addition, in assay [3] (Homo sapiens, CRL2813, 120 h), the IC50 is 1200 nM.

In the case of `Cc1ccc(F)cc1NC(=O)NC1CC(Oc2ccc(C(F)(F)F)cc2)C1` (configuration not stated), the fold change (FC) in assay [2] is 0.7; in assay [4], 1.4. Besides, the IC50 in assay [3] (Homo sapiens, CRL2813, 120 h) was over 10000 nM.

`N#Cc1cccc(NC(=O)NC2CC(Oc3ccc(C(F)(F)F)cc3)C2)c1` (stereo in doubt; trans) [listing 1 of 2 here]: in assay [3] (crl-2813), the IC50 turned out to be 4900 nM.

Turning to `Cc1ccc(F)cc1NC(=O)NC1CCC(Oc2ccc(C(F)(F)F)cc2)CC1` (configuration not stated), the result in assay [1] (filed as activator), in assay [5] (filed as activator) and in assay [6] (filed as activator) was Active. Also, the fold change (FC) in assay [2] was 1.8; in assay [4] it was 1.5. The IC50 in assay [3] (Homo sapiens, CRL2813, 120 h) worked out at 5300 nM. The result with CRL-2813 was inactive.

With `O=C(Nc1ccc(F)c(F)c1)N[C@H]1CC[C@H](Oc2ccc(C(F)(F)F)cc2)C1`, the fold change (FC) in assay [2] was determined as 0.9; in assay [4] it was 3.5. For the same compound, the IC50 in assay [3] (Homo sapiens, CRL2813, 120 h) stood at 5200 nM.

Consider `N#Cc1cccc(NC(=O)NC2CC(Oc3ccc(C(F)(F)F)cc3)C2)c1` (stereo in doubt; cis) [listing 2 of 2 here], for which the fold change (FC) in assay [2] came to 1.1; in assay [4], 0.9.

For the compound `O=C(Nc1cccc(C(F)(F)F)c1)NC1CC(Oc2ccc(C(F)(F)F)cc2)C1` (cis isomer) [listing 2 of 2 here], the values for the fold change (FC) in assay [2] and in assay [4] were 1.2 and 6.2, respectively.

`N#Cc1cc(NC(=O)NC2CCC(Oc3ccc(C(F)(F)F)cc3)CC2)ccc1F` (configuration not stated): the figures for the fold change (FC) in assay [2] and in assay [4] were 3.7 and 6.1, respectively. Besides, in assay [3] (Homo sapiens, CRL2813, 120 h), the IC50 was 1400 nM.

Consider `O=C(Nc1cccc(F)c1F)NC1CCC(Oc2ccc(C(F)(F)F)cc2)CC1` (configuration not stated), for which the outcome in assay [1] (filed as activator), in assay [5] (filed as activator) and in assay [6] (filed as activator) was Active. Also, the figures for the fold change (FC) in assay [2] and in assay [4] were 4.7 and 9.9, respectively. In addition, in assay [3] (Homo sapiens, CRL2813, 120 h), the IC50 turned out to be 1600 nM. Further, in the assay on CRL-2813, the result was inactive.

On to `Cc1ccc(F)cc1NC(=O)N[C@H]1CC[C@H](Oc2ccc(C(F)(F)F)cc2)C1`, for which the figures for the fold change (FC) in assay [2] and in assay [4] were 1.4 and 1.3, respectively. In addition, in assay [3] (Homo sapiens, CRL2813, 120 h), the IC50 is 8000 nM.

As for `N#Cc1cc(NC(=O)NC2CCC(Oc3ccc(C(F)(F)F)cc3)CC2)cc(C(F)(F)F)c1` (configuration not stated), the outcome in assay [1] (filed as activator), in assay [5] (filed as activator) and in assay [6] (filed as activator) was Active. Besides, the fold change (FC) turned out to be 5.7 in assay [2] and 13.8 in assay [4]. In addition, the IC50 in assay [3] (Homo sapiens, CRL2813, 120 h) came out at 350 nM. The result in the assay on MCF7 and in the assay with CRL-2813 was inactive.

As to `O=C(Nc1cccc(C(F)(F)F)c1)NC1CC(Oc2ccc(C(F)(F)F)cc2)C1` (trans isomer) [listing 2 of 2 here], in assay [3] (Homo sapiens, CRL2813, 120 h), the IC50 came out at 3400 nM.

Consider `N#Cc1cccc(NC(=O)NC2CC(Oc3ccc(C(F)(F)F)cc3)C2)c1` (stereo in doubt; trans) [listing 2 of 2 here], for which the fold change (FC) in assay [2] stood at 1.6; in assay [4], 3.5.

Take `N#Cc1cc(NC(=O)NC2CC(Oc3ccc(C(F)(F)F)cc3)C2)cc(C(F)(F)F)c1` (trans isomer) [listing 1 of 2 here]: in assay [3] (Homo sapiens, CRL2813, 120 h), the IC50 was found to be 900 nM.

With `N#Cc1cc(NC(=O)NC2CC(Oc3ccc(C(F)(F)F)cc3)C2)cc(C(F)(F)F)c1` (trans isomer) [listing 2 of 2 here], the outcome in assay [1] (filed as activator), in assay [5] (filed as activator) and in assay [6] (filed as activator) was Active. Further, the fold change (FC) was determined as 4.4 in assay [2] and 10 in assay [4]. Also, the outcome with MCF7 and in the assay on CRL-2813 was inactive.

Consider `N#Cc1cccc(NC(=O)NC2CCC(Oc3ccc(C(F)(F)F)cc3)CC2)c1` (configuration not stated), for which the fold change (FC) in assay [2] is 1.9; in assay [4] it was 6.1. Further, the IC50 in assay [3] (Homo sapiens, CRL2813, 120 h) turned out to be 1600 nM.

Consider `N#Cc1cc(F)cc(NC(=O)NC2CC(Oc3ccc(C(F)(F)F)cc3)C2)c1` (trans isomer), for which the fold change (FC) in assay [2] was 2; in assay [4] it was 5.3. In assay [3] (Homo sapiens, CRL2813, 120 h), the IC50 is 2800 nM.

Consider `O=C(Nc1cccc(C(F)(F)F)c1)NC1CCC(Oc2ccc(C(F)(F)F)cc2)CC1` (configuration not stated), for which the figures for the fold change (FC) in assay [2] and in assay [4] were 3.6 and 9.2, respectively. In assay [3] (Homo sapiens, CRL2813, 120 h), the IC50 is 900 nM.

`N#Cc1ccc(NC(=O)NC2CCC(Oc3ccc(C(F)(F)F)cc3)CC2)c(F)c1` (configuration not stated): the fold change (FC) in assay [2] was 2.4; in assay [4] it was 6.2. In assay [3] (Homo sapiens, CRL2813, 120 h), the IC50 was found to be 1400 nM.

Take `O=C(Nc1ccc(F)c(F)c1)NC1CCC(Oc2ccc(C(F)(F)F)cc2)CC1` (trans isomer): the fold change (FC) in assay [2] turned out to be 2.9; in assay [4] it was 5.6. In addition, in assay [3] (Homo sapiens, CRL2813, 120 h), the IC50 was found to be 1300 nM.
